Assays:
[1] = Oral bioavailability in Han Wistar rat at 10 mg/kg; assay type: ADME, organism-based; conditions: in vivo
How it was run: (§1)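 Rat PK study: oral dose 10 mg/kg in 0.1% HPMC; intravenous dose 3 mg/kg in 40% DMA/40% TEG/20% saline. Half-life taken from the iv arm; F not determined where no oral dose was given.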

[2] = Volume of distribution at steady state in Han Wistar rat at 10 mg/kg, po and 3 mg/kg, iv; assay type: ADME, organism-based; conditions: in vivo, read-out: Vdss; how it was run: as §1
Plasma [3] = experiment: Fraction unbound in human plasma by LC-MS/MS analysis; assay type: ADME, cell-free
Plasma [4] = experiment: Drug uptake in plasma of po dosed nude mouse xenografted with human A375 cells after 2 hrs; assay type: ADME, organism-based, A-375; conditions: in vivo
How it was run: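 A375 xenograft mice given a single oral dose; tumors and plasma harvested 2 h later. Tumor pERK measured by Western blot with equal protein loading, normalized to total ERK, and expressed as percent reduction in pERK.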

| SMILES | bioavailability [1] | Vd [2] | Cp(f) (Plasma [3]) | Drug uptake (Plasma [4]) |
| --- | --- | --- | --- | --- |
| COCCC(=O)N(C)c1ccc(Nc2ncc3cc(-c4ccncc4)ccc3n2)cc1 | 60% | 0.7 L/kg |  |  |
| COCCN(C)c1ccc(Nc2ncc3cc(-c4ccncc4)ccc3n2)cc1 |  |  | < 1% |  |
| COCCNC(C)c1ccc(Nc2ncc3cc(-c4ccncc4)ccc3n2)cc1 (configuration not stated) | 31% | 4.9 L/kg | 9.4% |  |
| COCCC(=O)N[C@H](C)c1ccc(Nc2ncc3cc(-c4ccncc4)ccc3n2)cc1 |  |  | 1.5% |  |
| COCCC(=O)N[C@@H](C)c1ccc(Nc2ncc3cc(-c4ccncc4)ccc3n2)cc1 |  |  | < 1% |  |
| CC(=O)NC(C)c1ccc(Nc2ncc3cc(-c4ccncc4)ccc3n2)cc1 (configuration not stated) |  |  | 5% |  |
| CC(=O)N[C@H](C)c1ccc(Nc2ncc3cc(-c4ccncc4)ccc3n2)cc1 | 100% | 0.8 L/kg | 6% | Dose-dependent effect |
| C[C@@H](NC(=O)[C@H]1CCCCN1)c1ccc(Nc2ncc3cc(-c4ccncc4)ccc3n2)cc1 | 28% | 13 L/kg | 5.1% |  |
| C[C@@H](NC(=O)[C@H]1CCCCN1CCO)c1ccc(Nc2ncc3cc(-c4ccncc4)ccc3n2)cc1 |  |  | 3.4% |  |
| C[C@@H](NC(=O)[C@H]1CCCNC1)c1ccc(Nc2ncc3cc(-c4ccncc4)ccc3n2)cc1 |  |  | 1.7% |  |
| C[C@@H](NC(=O)C1CCNCC1)c1ccc(Nc2ncc3cc(-c4ccncc4)ccc3n2)cc1 |  |  | 3.4% |  |
| C[C@@H](NC(=O)[C@H]1CCCN1)c1ccc(Nc2ncc3cc(-c4ccncc4)ccc3n2)cc1 |  |  | 1.4% |  |
| C[C@@H](NC1=CC(=O)CCC1)c1ccc(Nc2ncc3cc(-c4ccncc4)ccc3n2)cc1 | 17% | 0.67 L/kg | 1.3% |  |
| C[C@@H](NC1=CC(=O)NCC1)c1ccc(Nc2ncc3cc(-c4ccncc4)ccc3n2)cc1 |  |  | 2.3% |  |
| C[C@@H](NC1=CC(=O)CNC1)c1ccc(Nc2ncc3cc(-c4ccncc4)ccc3n2)cc1 |  | 7.9 L/kg | 3.6% |  |
| COc1cc2nc(Nc3ccc([C@@H](C)NC(C)=O)cc3)ncc2cc1-c1ccncc1 |  | 0.67 L/kg |  |  |
| CC(=O)N[C@H](C)c1ccc(Nc2ncc3cc(-c4ccncc4)c(Cl)cc3n2)cc1 |  |  | < 1% |  |
| CC(=O)N[C@H](C)c1ccc(Nc2ncc3cc(-c4ccncc4)cc(Cl)c3n2)cc1 |  |  | < 1% |  |
| CC(=O)N[C@H](C)c1ccc(Nc2ncc3cc(-c4ccncc4)c(C)cc3n2)cc1 |  |  | 1.9% |  |
| CC(=O)N[C@H](C)c1ccc(Nc2ncc3cc(-c4ccncc4)cc(C)c3n2)cc1 |  |  | < 1% |  |
| C[C@@H](NC(=O)C1CCCCN1C)c1ccc(Nc2ncc3cc(-c4ccncc4)ccc3n2)cc1 (mixture of isomers) |  |  | 3.8% |  |

From ChEMBL document CHEMBL2331403, “Discovery and optimization of a novel series of potent mutant B-Raf(V600E) selective kinase inhibitors” (J Med Chem, 2013)
